From ChEMBL document CHEMBL1132700, “Design, synthesis, structure-activity relationships, and biological characterization of novel arylalkoxyphenylalkylamine sigma ligands as potential antipsychotic drugs” (J Med Chem, 1999) come the findings set out here.

By IC50 is commonly meant the concentration at which inhibition is half-maximal. Low readings indicate greater potency in that assay, high ones weaker potency in that assay.

One experiment deals with D(2) dopamine receptor (Rattus norvegicus, UniProt P61169). The experiment in a line: Inhibitory concentration against radioligand [3H](-)-sulpiride binding to Dopamine receptor D2 in rat. A digest of the protocol:
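Striatal membranes from male Wistar rats (200–250 g), homogenized in 50 mM Tris/HCl pH 7.7, washed by repeated 50000g spins. Filtration on PEI-soaked glass-fiber filters, then scintillation counting. IC50 by nonlinear curve fitting, duplicate determinations.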

The subject of experiment [1] is Mus musculus. As to the kind of experiment: Effect at an intraperitoneal dose of 30 mg/Kg against (+)-SKF-10047-induced stereotyped behavior in mice was determined. It is filed as functional. A digest of the protocol: (§1)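 Male ICR mice (25–30 g, 10 per group) acclimatized at least 1 h. Test drug given orally 30 min before (+)-SKF10,047 30 mg/kg ip. Stereotypy scored on a 0–5 scale from 10 min post-injection, every 5 min for 40 min. Vehicle plus three doses were tested. Total score expressed as percent of control, and ED25 derived.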

In experiment [2] the target is Sigma non-opioid intracellular receptor 1 (Rattus norvegicus, UniProt Q9R0C9). As to the kind of experiment: Inhibitory concentration against radioligand [3H]3-PPP binding to Sigma opioid receptor type 1 in rat brain membrane. In kind it is cell membranes. The method in brief: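 Rat whole-brain membranes from male Wistar rats (200–250 g), homogenized in 50 mM Tris/HCl pH 7.7, washed by repeated 50000g spins. Incubated with 2 nM [3H]-(+)-3-PPP and at least five concentrations of unlabeled drug. Filtered on polyethylenimine-soaked glass-fiber filters and counted by scintillation. IC50 from nonlinear curve fitting of competition data, duplicate determinations.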

For experiment [3], the system named is Mus musculus. As to the kind of experiment: Effect at an intraperitoneal dose of 10 mg/kg against methamphetamine-induced hyperlocomotion in mice. In kind it is functional.
In experiment [4] the target is T1, 5-hydroxytryptamine receptor 1A (Rattus norvegicus, UniProt P19327).
T1 sequence (P19327 whole entry): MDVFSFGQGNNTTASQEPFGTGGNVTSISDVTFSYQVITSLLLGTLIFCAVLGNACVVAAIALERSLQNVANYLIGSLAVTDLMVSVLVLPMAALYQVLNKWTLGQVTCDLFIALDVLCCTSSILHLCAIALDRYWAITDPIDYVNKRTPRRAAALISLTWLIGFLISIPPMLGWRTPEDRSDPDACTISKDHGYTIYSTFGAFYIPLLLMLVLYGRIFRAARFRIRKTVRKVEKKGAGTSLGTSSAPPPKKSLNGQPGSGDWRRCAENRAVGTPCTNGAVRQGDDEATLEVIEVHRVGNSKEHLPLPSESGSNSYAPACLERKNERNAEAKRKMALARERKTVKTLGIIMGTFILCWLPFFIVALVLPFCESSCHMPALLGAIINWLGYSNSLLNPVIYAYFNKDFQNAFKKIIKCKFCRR
As to the kind of experiment: Inhibitory concentration against radioligand [3H]hydroxy-2-(di-n-propylamino)-tetralin binding to 5-hydroxytryptamine 1A receptor in rat. The method in brief:
(§2)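 Male Wistar rat brain membranes in 50 mM Tris/HCl pH 7.7. Radioligands: PCP site 5 nM [3H]-PCP; D1 1 nM [3H]-SCH23390; 5-HT1A 0.2 nM [3H]-8-OH-DPAT; 5-HT2 5 nM [3H]-ketanserin; α1 0.2 nM [3H]-prazosin. Competition with at least five drug concentrations, filtration on PEI-soaked glass-fiber filters, scintillation counting, IC50 by nonlinear curve fit.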

Experiment [5] has as its target Serotonin 2 (5-HT2) receptor (Rattus norvegicus, UniProt P30994+P08909+P14842). As to the kind of experiment: Inhibitory concentration against radioligand [3H]ketanserin binding to 5-hydroxytryptamine 2 receptor in rat. The method in brief: as §2
The target of another experiment is D(1A) dopamine receptor (Rattus norvegicus, UniProt P18901). As to the kind of experiment: Inhibitory concentration against radioligand [3H]SCH-23390 binding to Dopamine receptor D1 in rat. A digest of the protocol:
as §2

Experiment [6] is filed under the species Mus musculus. The experiment in a line: Effective dose against (+)-SKF-10047-induced stereotyped behavior in mice was determined. It is filed as functional. A digest of the protocol: as §1
For experiment [7], the target named is Glutamate receptor ionotropic, NMDA 1 (Rattus norvegicus, UniProt P35439). The experiment in a line: Inhibitory concentration against radioligand [3H]PCP binding to PCP site of N-methyl-D-aspartate glutamate receptor in rat. A digest of the protocol:
as §2

In experiment [8] the target is T2, Adrenergic receptor alpha-1 (Rattus norvegicus, UniProt P15823+P23944+P43140).
T2 sequence (P15823 whole entry): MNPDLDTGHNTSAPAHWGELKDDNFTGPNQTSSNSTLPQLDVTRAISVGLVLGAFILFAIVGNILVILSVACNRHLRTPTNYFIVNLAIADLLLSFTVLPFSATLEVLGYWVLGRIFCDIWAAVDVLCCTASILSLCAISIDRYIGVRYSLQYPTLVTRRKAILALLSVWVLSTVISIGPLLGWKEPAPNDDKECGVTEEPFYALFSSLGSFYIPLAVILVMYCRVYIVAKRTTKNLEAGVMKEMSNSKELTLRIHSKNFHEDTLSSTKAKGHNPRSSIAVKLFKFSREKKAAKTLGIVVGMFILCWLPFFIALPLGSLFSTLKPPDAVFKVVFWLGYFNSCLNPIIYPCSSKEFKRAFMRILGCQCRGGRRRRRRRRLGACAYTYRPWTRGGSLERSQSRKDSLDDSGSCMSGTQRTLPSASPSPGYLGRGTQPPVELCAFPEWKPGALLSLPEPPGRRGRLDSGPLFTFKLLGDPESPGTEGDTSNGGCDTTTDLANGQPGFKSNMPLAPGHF
T2 sequence (P23944 whole entry): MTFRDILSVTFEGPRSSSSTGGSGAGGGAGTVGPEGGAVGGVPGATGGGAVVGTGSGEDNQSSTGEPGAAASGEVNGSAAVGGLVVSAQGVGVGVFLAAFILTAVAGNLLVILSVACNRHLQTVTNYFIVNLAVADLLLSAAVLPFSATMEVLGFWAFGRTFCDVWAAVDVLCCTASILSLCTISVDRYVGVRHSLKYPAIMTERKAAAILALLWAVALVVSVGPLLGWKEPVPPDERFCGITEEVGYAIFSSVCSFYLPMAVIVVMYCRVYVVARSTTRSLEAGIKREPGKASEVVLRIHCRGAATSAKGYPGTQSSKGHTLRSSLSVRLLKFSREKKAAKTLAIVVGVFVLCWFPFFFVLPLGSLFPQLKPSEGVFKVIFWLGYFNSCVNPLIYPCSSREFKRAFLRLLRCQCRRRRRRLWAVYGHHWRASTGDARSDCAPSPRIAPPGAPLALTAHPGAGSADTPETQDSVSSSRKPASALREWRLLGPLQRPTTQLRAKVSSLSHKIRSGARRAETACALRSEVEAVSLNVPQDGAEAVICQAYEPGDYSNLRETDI
T2 sequence (P43140 whole entry): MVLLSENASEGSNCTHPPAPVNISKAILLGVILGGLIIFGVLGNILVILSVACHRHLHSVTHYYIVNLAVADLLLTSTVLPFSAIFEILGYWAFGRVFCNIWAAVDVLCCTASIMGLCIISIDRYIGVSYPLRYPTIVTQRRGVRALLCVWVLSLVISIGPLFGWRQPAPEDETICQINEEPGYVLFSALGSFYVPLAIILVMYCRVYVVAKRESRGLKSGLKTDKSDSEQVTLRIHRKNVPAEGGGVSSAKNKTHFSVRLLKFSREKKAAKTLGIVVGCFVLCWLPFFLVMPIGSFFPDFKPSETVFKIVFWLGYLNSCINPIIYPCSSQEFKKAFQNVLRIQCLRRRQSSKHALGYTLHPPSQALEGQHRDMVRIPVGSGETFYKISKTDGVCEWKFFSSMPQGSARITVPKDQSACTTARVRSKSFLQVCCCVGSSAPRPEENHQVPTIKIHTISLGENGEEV
The experiment in a line: Inhibitory concentration against radioligand [3H]prazosin binding to Alpha-1 adrenergic receptor in rat. The method in brief: as §2

Sequence of D(2) dopamine receptor (P61169 whole entry): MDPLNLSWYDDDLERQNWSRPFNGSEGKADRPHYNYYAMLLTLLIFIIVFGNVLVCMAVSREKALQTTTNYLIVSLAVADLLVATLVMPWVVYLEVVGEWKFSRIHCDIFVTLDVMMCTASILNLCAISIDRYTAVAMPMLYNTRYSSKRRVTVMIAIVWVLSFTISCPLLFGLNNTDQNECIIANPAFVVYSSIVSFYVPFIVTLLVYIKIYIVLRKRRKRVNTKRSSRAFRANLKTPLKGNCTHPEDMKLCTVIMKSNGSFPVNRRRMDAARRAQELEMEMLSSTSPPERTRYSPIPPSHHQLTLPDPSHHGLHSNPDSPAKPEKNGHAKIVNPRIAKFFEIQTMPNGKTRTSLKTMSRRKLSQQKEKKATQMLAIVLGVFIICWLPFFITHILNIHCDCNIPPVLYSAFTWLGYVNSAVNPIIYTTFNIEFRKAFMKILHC
Sequence of D(1A) dopamine receptor (P18901 whole entry): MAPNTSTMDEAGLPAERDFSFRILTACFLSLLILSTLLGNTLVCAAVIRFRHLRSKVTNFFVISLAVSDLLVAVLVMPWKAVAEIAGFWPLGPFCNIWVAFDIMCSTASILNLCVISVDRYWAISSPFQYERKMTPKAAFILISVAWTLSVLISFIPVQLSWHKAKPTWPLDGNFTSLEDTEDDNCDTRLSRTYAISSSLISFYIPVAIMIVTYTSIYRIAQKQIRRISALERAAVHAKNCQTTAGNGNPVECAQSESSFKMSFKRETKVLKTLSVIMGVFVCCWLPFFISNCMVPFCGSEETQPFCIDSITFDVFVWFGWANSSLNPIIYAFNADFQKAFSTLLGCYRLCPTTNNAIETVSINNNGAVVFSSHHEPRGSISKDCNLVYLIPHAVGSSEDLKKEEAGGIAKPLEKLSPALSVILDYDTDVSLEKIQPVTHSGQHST
Sequence of Sigma non-opioid intracellular receptor 1 (Q9R0C9 whole entry): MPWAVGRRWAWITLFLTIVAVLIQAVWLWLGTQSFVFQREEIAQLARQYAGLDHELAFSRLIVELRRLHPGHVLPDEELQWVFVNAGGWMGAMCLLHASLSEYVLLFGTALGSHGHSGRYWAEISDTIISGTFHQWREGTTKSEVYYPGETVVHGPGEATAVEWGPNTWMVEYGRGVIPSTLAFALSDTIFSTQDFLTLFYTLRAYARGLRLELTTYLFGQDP

In the case of `CCCN(CCC)CCc1cccc(OC)c1OCc1ccccc1.O=C(O)C(=O)O`, the IC50 at D(2) dopamine receptor was greater than 1000 nM; in experiment [2], 26 nM. The same molecule registered a Control with Mus musculus [1] of 64%.
The molecule `O=C(CCCN1CCC(O)(c2ccc(Cl)cc2)CC1)c1ccc(F)cc1` [HALOPERIDOL] showed a Control in the experiment on Mus musculus [3] of 7.3%.
Take `CCCN(CCC)CCCc1ccc(OC)c(OCCc2ccccc2)c1.Cl`: the IC50 in experiment [4] is 373 nM; in experiment [5], greater than 1000 nM; on D(1A) dopamine receptor, greater than 1000 nM; in experiment [7], greater than 1000 nM; in [2], 1 nM; in experiment [8], 14100 nM. For the same molecule, the ED25 in the experiment filed under Mus musculus [6] was 44 mg/kg. The Control with Mus musculus [3] is given as 99%.
For `CCCN(CCC)CCc1ccc(OC)c(OCCc2ccccc2)c1.Cl`, the IC50 in [4] was 6460 nM; in experiment [5], greater than 1000 nM; on D(1A) dopamine receptor it was greater than 1000 nM; at D(2) dopamine receptor, greater than 1000 nM; in experiment [7], greater than 1000 nM; in experiment [8] it was 10800 nM. In the experiment filed under Mus musculus [6], this molecule came in with an ED25 of 6.5 mg/kg. Moreover, in the experiment on Mus musculus [3], the Control worked out at 119%.
Consider `CCCN(CCC)CCc1cc(Cl)ccc1OCCc1ccccc1.O=C(O)C(=O)O`, for which the IC50 in experiment [4] was 289 nM; in experiment [5] it was 196 nM; at D(1A) dopamine receptor it was greater than 1000 nM; in experiment [7], greater than 1000 nM; in experiment [8], 90 nM. For the same molecule, the ED25 in the experiment filed under Mus musculus [6] was 235 mg/kg.
In the case of `CCCN(CCC)CCc1cccc(OC)c1OCCc1ccccc1.Cl`, the IC50 in experiment [4] was 3580 nM; in [5], 8800 nM; at D(1A) dopamine receptor, greater than 1000 nM; on D(2) dopamine receptor, greater than 1000 nM; in [7], greater than 10000 nM; in experiment [8], 11700 nM. Moreover, the ED25 in the experiment listed under Mus musculus [6] was 79 mg/kg. Moreover, in the experiment on Mus musculus [3], the Control amounted to 98%.
